Results published in ChEMBL document CHEMBL1781993, “Synthesis and biological evaluation of novel 7-acyl homocamptothecins as Topoisomerase I inhibitors” (Eur J Med Chem, 2011).
pIC50: −log10 of the molar value. Active and inactive are the calls of the source. No cut-off for these calls is given here.

Legend:
[1] = tested on: MDA-MB-435; experiment: Cytotoxicity against human MDA-MB-435 cells after 3 days by MTT assay; format: functional, cell-based; conditions: MDA-MB-435, 72 h
Procedure, shortened: (§1)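 After 3 days, MTT (5 mg/mL solution) was added and plates incubated a further 4 h. Formazan was dissolved in DMSO and absorbance read at 570 nm. Survival expressed as percentage of untreated control wells.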

[2] = tested on: HCT-116; experiment: Cytotoxicity against human HCT116 cells after 3 days by MTT assay; format: functional, cell-based; conditions: HCT-116, 72 h; procedure, shortened: as §1
[3] = tested on: A549; experiment: Cytotoxicity against human A549 cells after 3 days by MTT assay; format: functional, cell-based; conditions: A549, 72 h; procedure, shortened: as §1
[4] = target: T1, Topoisomerase I (Bos taurus) (UniProt Q2HPH0); experiment: Inhibition of calf thymus topoisomerase 1-mediated relaxation of supercoiled pBR322 at 10 uM after 15 mins using ethidium bromide staining by UV transilluminator analysis
T1 sequence (whole entry): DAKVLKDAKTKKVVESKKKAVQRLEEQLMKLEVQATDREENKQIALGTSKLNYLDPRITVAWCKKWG
Procedure, shortened: (§2)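 Topo I with DNA was reacted with compound at 37 °C for 15 min. Reactions were stopped with SDS (0.5% final), then 6× loading buffer (0.1 mM EDTA, 7% glycerol, 0.01% xylene cyanol FF, 0.01% bromophenol blue) was added. Products were separated by gel. Compound concentrations were 1, 10 and 50 µM, and a topo I plus DNA sample without drug served as reference.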

[5] = target: T1, Topoisomerase I (Bos taurus); experiment: Inhibition of calf thymus topoisomerase 1-mediated relaxation of supercoiled pBR322 assessed as increase in cleavable complex level after 15 mins using ethidium bromide staining by UV transilluminator analysis; procedure, shortened: as §2
[6] = target: T1, Topoisomerase I (Bos taurus); experiment: Inhibition of calf thymus topoisomerase 1-mediated relaxation of supercoiled pBR322 assessed as formation of nicked DNA at 1 to 50 uM after 15 mins using ethidium bromide staining by UV transilluminator; procedure, shortened: as §2

Structure (SMILES): CCCCC(=O)c1c2c(nc3ccc(OC)cc13)-c1cc3c(c(=O)n1C2)COC(=O)CC3(O)CC (racemic)
- pIC50 [1]: 6.70
- pIC50 [2]: 6.56
- pIC50 [3]: 5.15

Structure (SMILES): CCC1(O)CC(=O)OCc2c1cc1n(c2=O)Cc2c-1nc1ccc(OC)cc1c2C(=O)c1ccc(OC)cc1 (racemic)
- pIC50 [1]: 4.79
- pIC50 [2]: 5.68
- pIC50 [3]: 5.03

Structure (SMILES): CCC1(O)CC(=O)OCc2c1cc1n(c2=O)Cc2c-1nc1ccc(OC)cc1c2C(=O)c1cccs1 (racemic)
- pIC50 [1]: 5.79
- pIC50 [2]: 5.66
- topoisomerase I inhibition (qualitative call) [4]: Active
- pIC50 [3]: 6.22

Structure (SMILES): CCC1(O)CC(=O)OCc2c1cc1n(c2=O)Cc2c-1nc1ccc(OC)cc1c2C(=O)c1cc(C)cc(C)c1 (racemic)
- pIC50 [1]: < 4.00
- pIC50 [2]: 4.58
- pIC50 [3]: 4.32

Structure (SMILES): CCCCCCC(=O)c1c2c(nc3ccc(OC)cc13)-c1cc3c(c(=O)n1C2)COC(=O)CC3(O)CC (racemic)
- pIC50 [1]: 6.88
- pIC50 [2]: 6.50
- topoisomerase I inhibition (qualitative call) [4]: Active
- pIC50 [3]: 6.32

Structure (SMILES): CC[C@@]1(O)C(=O)OCc2c1cc1n(c2=O)Cc2cc3c(CN(C)C)c(O)ccc3nc2-1 [TOPOTECAN]
- pIC50 [1]: 6.35
- pIC50 [2]: 5.96
- pIC50 [3]: 5.50

Structure (SMILES): CCC1(O)CC(=O)OCc2c1cc1n(c2=O)Cc2c-1nc1ccc(OC)cc1c2C(=O)C(C)C (racemic)
- pIC50 [1]: 7.67
- pIC50 [2]: 6.39
- pIC50 [3]: 5.64

Structure (SMILES): CCC1(O)CC(=O)OCc2c1cc1n(c2=O)Cc2c-1nc1ccc(OC)cc1c2C(=O)c1ccc(C(F)(F)F)cc1 (racemic)
- pIC50 [1]: 5.83
- pIC50 [2]: 5.72
- topoisomerase I inhibition (qualitative call) [4]: Active
- pIC50 [3]: 6.20

Structure (SMILES): CCC1(O)CC(=O)OCc2c1cc1n(c2=O)Cc2c-1nc1ccc(OC)cc1c2C1CCCC1 (racemic)
- pIC50 [1]: 7.38
- pIC50 [2]: 7.15
- topoisomerase I inhibition (qualitative call) [4]: Active
- pIC50 [3]: 6.14

Structure (SMILES): CCC1(O)CC(=O)OCc2c1cc1n(c2=O)Cc2c-1nc1ccc(OC)cc1c2C1CCCCC1 (racemic)
- pIC50 [1]: 7.12
- pIC50 [2]: 6.93
- pIC50 [3]: 6.18

Structure (SMILES): CCC1(O)CC(=O)OCc2c1cc1n(c2=O)Cc2c-1nc1ccc(OC)cc1c2C(=O)c1ccc(F)cc1 (racemic)
- pIC50 [1]: 4.80
- pIC50 [2]: 4.88
- pIC50 [3]: 5.11

Structure (SMILES): CCC1(O)CC(=O)OCc2c1cc1n(c2=O)Cc2c-1nc1ccc(OC)cc1c2C(=O)c1ccco1 (racemic)
- inhibition [5]: Dose-dependent effect
- pIC50 [1]: 8.66
- inhibition [6]: Active
- pIC50 [2]: 6.53
- topoisomerase I inhibition (qualitative call) [4]: Active
- pIC50 [3]: > 9.00

Structure (SMILES): CCC1(O)CC(=O)OCc2c1cc1n(c2=O)Cc2c-1nc1ccc(OC)cc1c2C(=O)C1CCCCC1 (racemic)
- pIC50 [1]: > 9.00
- pIC50 [2]: 6.35
- pIC50 [3]: 6.17

Structure (SMILES): CCC1(O)CC(=O)OCc2c1cc1n(c2=O)Cc2c-1nc1ccc(OC)cc1c2C(=O)c1ccccc1 (racemic)
- pIC50 [1]: 5.66
- pIC50 [2]: 5.53
- pIC50 [3]: 5.75

Structure (SMILES): CC[C@@]1(O)C(=O)OCc2c1cc1n(c2=O)Cc2cc3ccccc3nc2-1
- inhibition [5]: Dose-dependent effect
- inhibition [4]: Active

Structure (SMILES): CCC1(O)CC(=O)OCc2c1cc1n(c2=O)Cc2c-1nc1ccc(OC)cc1c2C(=O)c1ccc(Cl)cc1 (racemic)
- pIC50 [1]: 5.68
- pIC50 [2]: 5.52
- pIC50 [3]: 6.18

Structure (SMILES): CCC1(O)CC(=O)OCc2c1cc1n(c2=O)Cc2c-1nc1ccc(OC)cc1c2C(=O)c1ccc2ccccc2c1 (racemic)
- pIC50 [1]: < 4.00
- pIC50 [2]: 4.64
- pIC50 [3]: < 4.00

Structure (SMILES): CCCC(=O)c1c2c(nc3ccc(OC)cc13)-c1cc3c(c(=O)n1C2)COC(=O)CC3(O)CC (racemic)
- pIC50 [1]: 6.70
- pIC50 [2]: 6.57
- pIC50 [3]: 4.85

Structure (SMILES): CCC(=O)c1c2c(nc3ccc(OC)cc13)-c1cc3c(c(=O)n1C2)COC(=O)CC3(O)CC (racemic)
- pIC50 [1]: 7.20
- pIC50 [2]: 7.25
- pIC50 [3]: 5.05

Structure (SMILES): CCC1(O)CC(=O)OCc2c1cc1n(c2=O)Cc2c-1nc1ccc(OC)cc1c2C(=O)C1CCCC1 (racemic)
- inhibition [5]: Dose-dependent effect
- pIC50 [1]: > 9.00
- inhibition [6]: Active
- pIC50 [2]: 8.66
- topoisomerase I inhibition (qualitative call) [4]: Active
- pIC50 [3]: 6.37

Structure (SMILES): CCC1(O)CC(=O)OCc2c1cc1n(c2=O)Cc2c-1nc1ccc(OC)cc1c2C(=O)c1ccc(C)cc1 (racemic)
- pIC50 [1]: 5.14
- pIC50 [2]: 5.09
- pIC50 [3]: 5.47

Structure (SMILES): CCC1(O)CC(=O)OCc2c1cc1n(c2=O)Cc2c-1nc1ccc(OC)cc1c2C(=O)C1CC1 (racemic)
- pIC50 [1]: 7.32
- pIC50 [2]: 8.23
- pIC50 [3]: 5.61
